Screening results: PubChem BioAssay, several laboratories
Sampled rows, rich in hits. Any-hit rate of the full collection: about 9.5%.
Jurkat tox 60K: cytotoxicity toward Jurkat cells | Jurkat E6.1 viability, ATP luminescence, 48 h | inhibition, % at 4 µM | 56,000 tested, 1.2% active;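 active means inhibition above the mean inhibition of all tested compounds plus 3 SD, cut at about 28% in these data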
M1 antag: M1 muscarinic receptor (rat) antagonism. AID 628. 64,000 tested, 3.4% active. B-score at 10 µM. CHO-M1 cells, Fluo-4 calcium, ACh EC80 antagonist mode; hits give low values. P08482;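 active means calcium fluorescence response, raw or row-and-column corrected B-score, differing from the plate sample mean either way at a set confidence level, mostly lower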
D1 mod: allosteric modulators of human D1 dopamine receptor. P21728. HEK293 D1, CRE-luciferase, dopamine EC30 potentiation; actives deviate in either direction. B-score at 10 µM. 58,000 tested, 5.9% active;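 active means luminescence count or its row- and column-corrected plate score outside the 99.7% band of the plate's sample wells, on either side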
Target sequence (P21728 whole entry, looked up): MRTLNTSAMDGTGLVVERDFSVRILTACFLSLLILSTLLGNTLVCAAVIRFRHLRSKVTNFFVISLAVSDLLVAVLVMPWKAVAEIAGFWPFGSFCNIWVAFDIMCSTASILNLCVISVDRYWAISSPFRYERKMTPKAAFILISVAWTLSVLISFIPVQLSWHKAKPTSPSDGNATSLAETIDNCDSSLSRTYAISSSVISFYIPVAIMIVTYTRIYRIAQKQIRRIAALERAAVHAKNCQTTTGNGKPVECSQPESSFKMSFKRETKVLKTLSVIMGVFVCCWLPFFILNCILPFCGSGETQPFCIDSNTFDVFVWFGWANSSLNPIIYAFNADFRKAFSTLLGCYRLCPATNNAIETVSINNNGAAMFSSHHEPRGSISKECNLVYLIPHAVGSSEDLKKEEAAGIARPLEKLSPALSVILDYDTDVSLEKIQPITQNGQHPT
Htt clearance: mutant huntingtin protein clearance. inhibition, % at 1.5 µM. 47,000 tested, 0.42% active. HeLa Exon1htt(103Q)mCFP, aggregate imaging; zero = plate's median compound well. AID 853;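 active means inhibition of aggregate fluorescence above about 70%, also judged a hit by eye on the cell image, limit read from the data, passing the limit was not always enough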;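 further: cells exposed to compound for three days before fixation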
M1 agonist: M1 muscarinic receptor agonism | CHO-M1 cells, Fluo-4 calcium fluorescence, agonist mode; hits give high values | B-score at 10 µM | 64,000 tested, 3% active | AID 626;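 active means fluorescence rise, raw or as B-score row- and column-corrected plate score, outside the 99.7% band of its plate's samples, either direction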
HEK293 NFkB inh: inhibitors of the PMA/ionomycin-induced NF-kB reporter in HEK293 cells; inhibition, % at 3 µM; HEK-293 NF-kB luciferase reporter, luminescence; 62,000 tested, 0.21% active;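 active means inhibition above the mean of all tested compounds plus 3 SD, cut at about 40% in these data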;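 further: 0% = stimulated DMSO wells and 100% = 10 µM reference inhibitor 5653914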
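System – HEK-293 cells with stable firefly luciferase reporter driven by four HIV NF-kB elements · Doses – one dose, 3 µM · Schedule – 1 h compound pre-incubation, 16 h PMA/ionomycin at 37 °C · Technique – luminescence from luciferase substrate reagent · Measure – percent inhibition normalized per plate to DMSO and reference-inhibitor controls · Replicates – tested once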
Numbers without * were called inactive.

For CCOc1nnnc2c1sc1nc(N3CCOCC3)c3c(c12)CC(C)(C)OC3 the results were M1 antag 0.7, Htt clearance 26 and M1 agonist -0.64.
`CCc1ccccc1NC(=O)CC(O)(C(=O)OC)C(F)(F)F` (centres undefined) gave Jurkat tox 60K 2, M1 antag 0.025, D1 mod -0.24, Htt clearance -12, M1 agonist 0.41 and HEK293 NFkB inh 15.
`COc1cc(C(Nc2ccccn2)c2ccc3ccc(C)nc3c2O)cc(OC)c1O` (centres undefined) gave Jurkat tox 60K 71*, M1 antag 0.59, D1 mod -0.86, M1 agonist 0.12 and HEK293 NFkB inh 25.
`CSC1=NCCN1C(=O)Cc1ccc(Cl)cc1` gave Jurkat tox 60K -4, M1 antag 0.97, D1 mod 3, Htt clearance -290, M1 agonist -0.096 and HEK293 NFkB inh 1.
CN1CCN(C2=C(Cl)C(=O)N(c3cccc(Cl)c3)C2=O)CC1 was read as Jurkat tox 60K 2, M1 antag -0.73, D1 mod -0.21, M1 agonist -1.2 and HEK293 NFkB inh 12.
Screening CCN(CC)CCCN1C(=O)C(=O)/C(=C(/O)c2ccccc2)C1c1ccccn1 (centres undefined) returned M1 antag 0.096, D1 mod -0.57 and M1 agonist 0.98.
Screening CCOC(=O)/C(C#N)=C1/C=CN(C)C(C)=N1 returned Jurkat tox 60K -6, M1 antag 0.17, D1 mod -0.63, M1 agonist 0.32 and HEK293 NFkB inh 11.
For CCOC(=O)CCc1c(C)c2ccc(OCc3nn[nH]n3)cc2oc1=O the results were Jurkat tox 60K 8, D1 mod -0.49, Htt clearance 12 and HEK293 NFkB inh 12.
CCOc1ccc(OCc2cccc(C(=O)O)c2)cc1 was read as Jurkat tox 60K 12, M1 antag -0.12, D1 mod -4.5*, M1 agonist -0.072 and HEK293 NFkB inh 97*.
Screening CCC(NC(=O)Nc1nccs1)(C(F)(F)F)C(F)(F)F returned M1 antag 0.018, D1 mod 0.47 and M1 agonist -1.5.
For CCOc1ccc(NC(=O)c2cnsn2)cc1 the results were Jurkat tox 60K 9, M1 antag -0.066, D1 mod -4.9*, M1 agonist -0.12 and HEK293 NFkB inh -18.
For O=C(Nc1ccc(Nc2ccccc2)cc1)c1ccc(Br)o1 the results were Jurkat tox 60K -4, M1 antag -1.1, D1 mod -0.94, Htt clearance -44, M1 agonist 0.26 and HEK293 NFkB inh -8.
CCn1nnnc1SCC(=O)Nc1nc2ccc(OC)cc2s1 was read as Htt clearance -36.
CC(=O)N=c1c(C#N)cc2c(=O)n3cccc(C)c3nc2n1CC(C)C was read as Jurkat tox 60K -4, M1 antag 0.017, D1 mod 0.11, M1 agonist 13* and HEK293 NFkB inh 3.
`COc1cccc(-c2cc(C(=O)Nc3cc(C)on3)no2)c1` gave Jurkat tox 60K -1, M1 antag 0.19, D1 mod 0.41, Htt clearance -58, M1 agonist -0.17 and HEK293 NFkB inh 10.
COc1cc(C2Nc3ccc4ncccc4c3C3=C2C(=O)CC(C)(C)C3)cc(OC)c1O (centres undefined) was read as Htt clearance -17.
Screening C/C(=N/NC(=O)c1ccccn1)c1ccco1 returned Htt clearance 40.
Screening COC(=O)C1CCN(c2nc3ccccc3nc2C(C#N)C(=O)NCCc2ccccc2)CC1 (centres undefined) returned M1 antag 0.11 and M1 agonist 25*.
`Cc1nn2cc(-c3ccc(-c4ccccc4)cc3)nc2s1` gave Jurkat tox 60K 0, M1 antag -0.19, D1 mod -4*, M1 agonist 0.43 and HEK293 NFkB inh -34.
Screening CCCC(C(=O)NC1CCCC1)N(C(=O)Cn1nnc(-c2ccc(C)o2)n1)c1ccccc1OC (centres undefined) returned Jurkat tox 60K 7, M1 antag 0.036, D1 mod 0.1, M1 agonist -0.68 and HEK293 NFkB inh 11.
Cc1cc(C(F)F)n2ncc(C(=O)N3CCC(C(N)=O)CC3)c2n1 was read as Htt clearance 6.
Screening Cc1c(NC(=O)Nc2ccc(Cl)cc2)c(=O)n(-c2ccccc2)n1C returned Jurkat tox 60K 2, M1 antag -0.0044, D1 mod -0.9, M1 agonist 0.76 and HEK293 NFkB inh 15.
`COc1cc(C2C(C#N)=C(C)NC3=C2C(=O)c2ccccc23)cc(OC)c1OC` (centres undefined) gave Jurkat tox 60K 100*, M1 antag -0.58, D1 mod 2, Htt clearance -12, M1 agonist 1.4 and HEK293 NFkB inh 43*.
`CC(=O)c1c(N2CCN(Cc3ccccc3)CC2)[nH]c(-c2ccccc2)nc1=S` gave Jurkat tox 60K 38*, M1 antag -0.055, D1 mod 2, Htt clearance 20, M1 agonist 1.2 and HEK293 NFkB inh 20.
COc1ccc(-n2c(O)c(Cc3ccccc3)c(=O)n3nc(-c4ccccc4)c(=O)cc23)cc1 was read as Htt clearance -5.
For c1ccc2nc(-c3nc4ccccc4[nH]3)ccc2c1 the results were Jurkat tox 60K 20, M1 antag 0.072, D1 mod -4.8*, M1 agonist 0.55 and HEK293 NFkB inh 13.
O=C(NCCN1Cc2ccccc2C1=O)c1cccs1 was read as Jurkat tox 60K 1, M1 antag -0.58, D1 mod -0.023, Htt clearance -4, M1 agonist 0.67 and HEK293 NFkB inh -10.
For Cn1cc(C(=O)c2ccc(Cl)cc2)cc1-c1nc2ccccc2n1C the results were Jurkat tox 60K 42*, M1 antag -0.11, D1 mod 0.36, Htt clearance -110, M1 agonist 0.16 and HEK293 NFkB inh 10.
Screening CCOC(=O)N1CCC(c2cc(=O)n3[nH]c(C)c(-c4ccc(F)cc4)c3n2)CC1 returned Jurkat tox 60K 3, M1 antag -0.76, D1 mod 0.085, Htt clearance 82*, M1 agonist -0.12 and HEK293 NFkB inh 12.
COc1ccc(NC(=O)c2ccco2)cc1NC(=O)c1ccc(Br)o1 was read as Jurkat tox 60K 9, M1 antag -0.062, Htt clearance -45, M1 agonist 8.9* and HEK293 NFkB inh 6.
CC(=O)c1sc(NC(=O)c2cc3c(C)nn(-c4ccccc4)c3s2)nc1C was read as Htt clearance 16.
Screening CCN(CC)S(=O)(=O)c1cccc(C(=O)Nc2nc3cc4c(cc3s2)OCCO4)c1 returned Jurkat tox 60K 36*, M1 antag -0.45, M1 agonist 0.59 and HEK293 NFkB inh 6.
`Oc1ccccc1-c1nnc(SCCN2CCOCC2)n1Cc1ccccc1` gave Jurkat tox 60K 78*, M1 antag 0.11, D1 mod 1.3, M1 agonist 0.84 and HEK293 NFkB inh 28.
